The results in this text go back to PubChem BioAssay.

The source made the active and inactive calls.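 Rule for the calls, unless noted: active = inhibition above 20% together with a positive visual image hit; inconclusive = visual image hit but inhibition not above 20%; inactive = no visual image hit.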

Experiment [1] is described as follows: inhibitors of TNFa-induced NFkB p65 translocation, primary screen, imaging, HUVEC, MLSMR starter and 10KST1 sets (AID 438).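 For inhibition: signal is the nuclear over cytoplasmic p65 intensity ratio per well.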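 Note: compound added about 3h40 before a 20 min TNFalpha stimulation.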 The conditions noted are these: HUVEC TNFa-induced p65 nuclear translocation; cell count: measured here: nuclei count (cytotoxicity indicator), at 2.08 µM; inhibition: at 2 µM, stronger effect = higher value, 0% TNFa-plus-vehicle, 100% no-TNFa wells.

Experiment [2] can be described thus: endothelial E-selectin expression blockers – imaging, HUVEC, immunofluorescence, MLSMR starter and 10KST1 sets, primary screen (AID 487;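 active = visually confirmed hit in the image check and inhibition above 20%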;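 for inhibition: signal is fraction of cell area covered by stained E-selectin grains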;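 for nuclei count: 100% = median nuclei count of all wells on the same plate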). The conditions noted are these: HUVEC TNFalpha-induced E-selectin immunofluorescence imaging, at 2 µM; inhibition: stronger effect = higher value; nuclei count: measured here: cell number, toxicity.
Experiment [3] is described as follows: Primary imaging screen for DUSP6 inhibitors that restore phospho-Erk in transfected HeLa cells, chemical complementation (AID 609;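 active = compounds giving at least 50% inhibition in the cell-based MKP-3 phosphatase rescue imaging test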;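 for inhibition: phospho-Erk level distribution per well compared with pooled transfected vehicle control wells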). As to conditions: HeLa MKP-3 transfected, phospho-Erk imaging KS statistic, at 10 µM, cells stimulated with TPA for 15 min.
Experiment [4] has as its target Dual specificity protein phosphatase 6 (Homo sapiens) (UniProt Q16828). The experiment is described as above. As to conditions: HeLa MKP-3 transfected, phospho-Erk imaging KS statistic; at 10 µM; stronger effect = higher value; cells stimulated with TPA for 15 min.
Experiment [5] addresses Voltage-gated potassium channel subunit beta-2 (Rattus norvegicus) (UniProt P62483). The experiment can be described thus: inhibitors of rat Kvbeta2 reductase activity – biochemical, NADPH fluorescence, primary screen (AID 622;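 active = fluorescence slope higher than the sample average by over 3 SD, cut at about -0.22 in these data, passing the limit was not always enough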;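 note: slope of raw intensity against log time taken from 70 to 1610 s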). As to conditions: recombinant KvBeta, 4-cyanobenzaldehyde reduction, at 10 µM, stronger effect = higher value.
Experiment [6] has the same target. The experiment can be described thus: enhancers of rat Kvbeta2 NADPH turnover – biochemical, NADPH fluorescence, primary screen (AID 623;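 active = NADPH fluorescence slope more negative than the mean of all samples by about 3 SD, 99.7% confidence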;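 note: fluorescence intensity change per second fitted from 20 to 320 s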). The conditions noted are these: Recombinant KvBeta, NADPH fluorescence decrease slope, 10 min; at 10 µM; stronger effect = lower value.
The target of experiment [7] is Muscarinic acetylcholine receptor M4 (Homo sapiens) (UniProt P08173). The experiment can be described thus: M4-linked GIRK flux change, two-sided – cell-based, HEK293 M4/GIRK, thallium flux, BTC-AM, M4 allosteric agonist project, primary screen (AID 625;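 active = fluorescence slope after compound addition differing from the mean of all tested samples at 99.7% confidence, mostly higher but some lower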;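 note: thallium influx through GIRK channels coupled to M4 in HEK293 cells with BTC-AM dye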). The conditions noted are these: at 10 µM, actives lie on both sides. A digest of the protocol:
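System: HEK293 cells with M4 receptor and GIRK channels | Incubation: Cells overnight at 37 °C, BTC-AM loading 1 h, reads 2 min total | Technique: Kinetic BTC-AM fluorescence sampled at 1 Hz, 10 s pre-addition baseline | Measure: Post-addition slope, 15–24 s, of baseline-normalized fluorescence | Control set: Carbachol positive, DMSO negative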

The nature of experiment [8]: inhibitors of larval lipid processing in zebrafish, primary screen, whole organism, PED6 fluorescence, gall bladder and intestine (AID 686;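 active = a full or partial loss of lipid-probe fluorescence in the fish gall bladder, intestine or both, judged by eye; inactive = no fluorescence loss, or compound toxic to the fish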;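 note: larvae 5 to 7 days old with five fish per well; signal comes from phospholipase A2 cleavage of quenched PED6 carried via bile; overnight exposure to compound and PED6 before scoring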). As to conditions: Zebrafish larvae PED6 lipid processing, fluorescence scoring; screened at 20 µM (by protocol). The gist of the method:
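Test system – live zebrafish larvae aged 5-7 days, whole organism · Buffer or medium – E3 fish medium · Reagent – quenched phospholipase substrate PED6, 100 nM final, ingested by larvae · Doses – 20 µM single dose · Incubation – overnight compound and PED6 incubation · Technique – visual fluorescence microscopy scoring of gall bladder, gut · Read-out basis – visual per-well fluorescence inhibition score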

The nature of experiment [9]: loss of swimming-algae plug formation – whole organism, Chlamydomonas reinhardtii, WT vs cilia-less mutant, absorbance, 96-well, primary screen (AID 463189;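 active = inhibition at or above 50% relative to wild type and mutant plate controls; inactive = inhibition below 50%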;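 note: 0% = wild type cc124 cells in DMSO and 100% = ciliumless bld1 mutant cells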). The conditions noted are these: Chlamydomonas reinhardtii gravitaxis, OD600 absorbance, 2 days; at 10 µM; stronger effect = higher value.
[10] abbreviates: measured here: cell density z-score.
Setting [11] is: measured here: nuclear c-Myc green intensity z-score.
Where [12] appears, read: measured here: nuclear pErk red intensity z-score, stronger effect = higher value.

Dual specificity protein phosphatase 6 (Homo sapiens), sequence (Q16828 whole entry, looked up): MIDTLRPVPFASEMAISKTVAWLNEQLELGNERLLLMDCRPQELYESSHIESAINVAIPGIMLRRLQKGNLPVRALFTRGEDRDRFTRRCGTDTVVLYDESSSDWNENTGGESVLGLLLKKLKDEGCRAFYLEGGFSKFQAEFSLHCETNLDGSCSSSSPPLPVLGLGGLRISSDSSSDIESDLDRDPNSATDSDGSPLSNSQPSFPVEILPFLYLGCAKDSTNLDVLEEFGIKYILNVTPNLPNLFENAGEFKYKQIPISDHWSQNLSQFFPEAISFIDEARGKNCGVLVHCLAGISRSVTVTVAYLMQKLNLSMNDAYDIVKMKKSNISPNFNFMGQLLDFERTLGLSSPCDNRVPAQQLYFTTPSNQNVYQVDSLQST
Muscarinic acetylcholine receptor M4 (Homo sapiens), sequence (P08173 whole entry, looked up): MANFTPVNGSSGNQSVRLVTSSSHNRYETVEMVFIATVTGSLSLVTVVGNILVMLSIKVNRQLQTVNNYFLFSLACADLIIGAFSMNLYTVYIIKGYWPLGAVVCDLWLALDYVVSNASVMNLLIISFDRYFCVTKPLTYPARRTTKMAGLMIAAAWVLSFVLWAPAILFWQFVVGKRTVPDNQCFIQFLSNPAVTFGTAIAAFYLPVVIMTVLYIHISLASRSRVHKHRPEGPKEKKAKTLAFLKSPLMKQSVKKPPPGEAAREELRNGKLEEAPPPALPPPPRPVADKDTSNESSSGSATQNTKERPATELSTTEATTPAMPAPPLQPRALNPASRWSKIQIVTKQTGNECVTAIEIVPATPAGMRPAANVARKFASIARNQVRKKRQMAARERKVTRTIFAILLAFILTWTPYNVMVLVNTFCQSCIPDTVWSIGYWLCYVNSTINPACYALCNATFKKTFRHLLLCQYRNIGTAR
Voltage-gated potassium channel subunit beta-2 (Rattus norvegicus), sequence (P62483 whole entry, looked up): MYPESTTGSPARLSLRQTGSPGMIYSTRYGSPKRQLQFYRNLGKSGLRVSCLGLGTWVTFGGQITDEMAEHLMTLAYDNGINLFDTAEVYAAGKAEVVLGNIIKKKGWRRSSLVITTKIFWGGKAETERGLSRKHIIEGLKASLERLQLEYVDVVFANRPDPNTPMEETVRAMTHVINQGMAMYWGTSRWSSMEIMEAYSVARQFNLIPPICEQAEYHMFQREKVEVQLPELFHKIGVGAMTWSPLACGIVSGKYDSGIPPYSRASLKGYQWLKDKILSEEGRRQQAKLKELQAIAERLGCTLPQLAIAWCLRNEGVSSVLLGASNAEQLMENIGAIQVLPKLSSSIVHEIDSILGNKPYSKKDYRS

A word on the inhibition: it is the drop in the measured response relative to a control, in per cent. Consider `CN1CCc2c(c3c(n2C)CCN(C)[C@@H]3c2cccnc2)[C@H]1c1cccnc1`, for which the cell count in [1] came to 406. Further, the inhibition was -15.1% (inactive) in experiment [1], -320% (inactive) in experiment [2], 15.4% (inactive) in experiment [4] and 5.73% (inactive) in experiment [9]. The compound further yielded a nuclei count in experiment [2] of 159%. For the same compound, the z-score is 0.329 in experiment [3] (setting [10]), -0.347 in experiment [3] (setting [11]) and 0.296 in [3] (setting [12]). In addition, the results for the fluorescence slope in [5] and in experiment [7] were -0.478 (inactive) and 0.00388 (inactive), respectively. For the same compound, the NADPH fluorescence slope in experiment [6] was -5.4e-05 (inactive). The outcome in experiment [8] is “inactive; toxic”.
For `COc1ccc(C(O)C(CN2CCOCC2)c2ccccc2)cc1` (stereo not given), the cell count in [1] amounted to 393. The inhibition in experiment [1] is -2.8% (inactive); in experiment [2], -22.6% (inactive); in experiment [4] it was -2.59% (inactive); in experiment [9] it was -3.86% (inactive). In addition, the nuclei count in experiment [2] is 144%. Besides, the z-score in experiment [3] (setting [10]) was -0.497; in experiment [3] (setting [11]) it was -1.2; in experiment [3] (setting [12]), 2.05. The results for the fluorescence slope in experiment [5] and in [7] were -0.44 (inactive) and 0.00559 (inactive), respectively. In experiment [6], the NADPH fluorescence slope was -0.00013 (inactive). In addition, in experiment [8], the outcome was inactive.
For `CCOC(=O)c1c(C)n(C)c2ccc(O)c(CN3CCCCC3)c12`, the cell count in experiment [1] is 616. The inhibition in [1] was 9.7% (inactive); in experiment [2], -7.7% (inactive); in experiment [4], -15.1% (inactive); in experiment [9], 22.8% (inactive). This compound showed a nuclei count in experiment [2] of 92.8%. Besides, the z-score is -0.792 in experiment [3] (setting [10]), 0.194 in experiment [3] (setting [11]) and -0.0734 in [3] (setting [12]). Moreover, the fluorescence slope was -0.442 (inactive) in experiment [5] and 0.00334 (inactive) in [7]. Besides, the NADPH fluorescence slope in experiment [6] is -3.9e-05 (inactive). For the same compound, in experiment [8], the outcome was inactive.
On to `CC1(C)Cc2[nH]c(=S)c(C#N)cc2CO1`, for which the cell count in experiment [1] is 531. Also, the inhibition in experiment [1] was -11.7% (inactive); in experiment [2], -90.9% (inactive); in [4], -5.81% (inactive); in experiment [9], -14% (inactive). Also, in [2], the nuclei count turned out to be 118%. Besides, the z-score in [3] (setting [10]) is 0.165; in experiment [3] (setting [11]), 0.751; in experiment [3] (setting [12]), -0.483. For the same compound, the figures for the fluorescence slope in [5] and in experiment [7] were -0.459 (inactive) and 0.0062 (inactive), respectively. For the same compound, in [6], the NADPH fluorescence slope is -0.000113 (inactive). Further, the call in experiment [8] was inactive.
Regarding `CNc1oc(-c2cccs2)nc1C#N`, the cell count in [1] was found to be 683. Moreover, the inhibition in [1] is -0.7% (inactive); in experiment [2], -2.1% (inactive); in experiment [4], 1.63% (inactive); in [9], 7.4% (inactive). The nuclei count in experiment [2] was found to be 144%. The results for the z-score in experiment [3] (setting [10]), in experiment [3] (setting [11]) and in experiment [3] (setting [12]) were 0.965, 0.294 and 0.102, respectively. The fluorescence slope in experiment [5] was -0.0289 (inactive); in [7] it was 0.00668 (inactive). In addition, the NADPH fluorescence slope in experiment [6] was -2.3e-05 (inactive). For the same compound, the result in [8] was inactive.
Take `COc1cccc(C2/C(=C(\O)c3ccc(OC)c(OC)c3)C(=O)C(=O)N2c2cc(C)on2)c1` (stereo not given): the cell count in experiment [1] worked out at 715. Moreover, the inhibition was 1.5% (inactive) in [1], -63.2% (inactive) in experiment [2], -4.7% (inactive) in experiment [4] and -1.1% (inactive) in [9]. The compound also came in with a nuclei count in experiment [2] of 178%. Moreover, the values for the z-score in experiment [3] (setting [10]), in experiment [3] (setting [11]) and in experiment [3] (setting [12]) were -0.072, -0.154 and 1.26, respectively. The fluorescence slope is -0.449 (inactive) in experiment [5] and 0.00553 (inactive) in [7]. Moreover, in [6], the NADPH fluorescence slope was -3e-05 (inactive). Also, the call in [8] was inactive.
Take `CCC(=O)Nc1nc(C)c(Oc2ccccc2)c(=O)[nH]1`: in experiment [1], the cell count is 696. Also, the inhibition was -5.5% (inactive) in [1], 34.5% (inactive) in experiment [2], -9.53% (inactive) in experiment [4] and 2.71% (inactive) in [9]. Besides, the nuclei count in experiment [2] is 151%. Also, the z-score was -0.359 in experiment [3] (setting [10]), -0.286 in experiment [3] (setting [11]) and 0.522 in experiment [3] (setting [12]). Also, the fluorescence slope in experiment [5] is -0.412 (inactive); in experiment [7] it was 0.00483 (inactive). Moreover, the NADPH fluorescence slope in experiment [6] was -4.2e-05 (inactive). For the same compound, the compound was called inactive in [8].
On to `O=C(NCCc1ccccc1)/C(=N\O)c1ccccc1`, for which the cell count in [1] came to 555. The inhibition in experiment [1] is -5.6% (inactive); in experiment [2], 19.1% (inactive); in experiment [4], 13.9% (inactive); in [9], 2.81% (inactive). The nuclei count in experiment [2] came out at 182%. Also, the z-score in [3] (setting [10]) was 1.61; in experiment [3] (setting [11]), -1.77; in [3] (setting [12]), -0.308. For the same compound, the fluorescence slope is -0.404 (inactive) in experiment [5] and 0.00486 (inactive) in experiment [7]. Further, the NADPH fluorescence slope in experiment [6] is -8.5e-06 (inactive). In addition, the result in experiment [8] was inactive.
With `C/C(NC(=O)c1cccs1)=C1\C(=O)C[C@@H]2[C@H]1C2(C)C`, the cell count in [1] stood at 562. The inhibition in experiment [1] is -1.6% (inactive); in experiment [2] it was -127% (inactive); in experiment [4], 11.9% (inactive); in experiment [9] it was -3.09% (inactive). The same compound came in with a nuclei count in experiment [2] of 150%. In addition, the z-score in [3] (setting [10]) is 0.211; in [3] (setting [11]), -0.0395; in [3] (setting [12]), -0.0984. The fluorescence slope was -0.392 (inactive) in experiment [5] and 0.00498 (inactive) in experiment [7]. Besides, the NADPH fluorescence slope in [6] was -6e-05 (inactive). For the same compound, the result in [8] was inactive.
Turning to `C=CCNc1nc(N2CCCCC2)c(C#N)c2c1CN(Cc1ccccc1)CC2`, the cell count in experiment [1] was 504. Besides, the inhibition in experiment [1] is -15.8% (inactive); in experiment [2], -82.3% (inactive); in [4], -9.53% (inactive); in experiment [9] it was 0.584% (inactive). This compound showed a nuclei count in [2] of 127%. Besides, the z-score in experiment [3] (setting [10]) was 0.348; in experiment [3] (setting [11]) it was -0.299; in [3] (setting [12]), -0.89. The fluorescence slope in experiment [5] is -0.473 (inactive); in experiment [7], 0.00373 (inactive). For the same compound, in [6], the NADPH fluorescence slope was -5.4e-05 (inactive). In experiment [8], the result was inactive.
